Assay results from ChEMBL document CHEMBL1123146, “Design, synthesis, and evaluation of omega-iodovinyl- and omega-iodoalkyl-substituted methyl-branched long-chain fatty acids” (J Med Chem, 1985).

Legend:
Rattus norvegicus [1] = assay: Concentration was measured in kidney tissue of unfasted Fischer 344 rats administered intravenously after 60 minute (radiolabeled with [125I]-; format: ADME, organism-based; conditions: in vivo, iv, 1 h
Summary of the method: (§1)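 Female Fischer 344 rats, 10-12 weeks old, 170-200 g, with food and water ad libitum. The 125I-fatty acid was taken up in ethanol, added dropwise to stirred 6% BSA at ~40 °C (final ethanol 10%), filtered, and given as 0.5 mL via lateral tail vein under ether anesthesia. Rats were killed by cervical fracture; blood was taken by cardiac puncture. Organs were rinsed, blotted, weighed and gamma-counted against injectate standards to give %ID/g. Five rats per time point.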

Rattus norvegicus [2] = assay: Concentration was measured in kidney tissue of unfasted Fischer 344 rats administered intravenously after 2 minute (radiolabeled with [125I]-; format: ADME, organism-based; conditions: in vivo, iv, 2 min; summary of the method: as §1
Rattus norvegicus [3] = assay: Concentration was measured in liver tissue f unfasted Fischer 344 rats administered intravenously after 10 minute (radiolabeled with [125I]-; format: ADME, organism-based; conditions: in vivo, iv, 10 min; summary of the method: as §1
Rattus norvegicus [4] = assay: Concentration was measured in liver tissue of unfasted Fischer 344 rats administered intravenously after 60 minute (radiolabeled with [125I]-; format: ADME, organism-based; conditions: in vivo, iv, 1 h; summary of the method: as §1
Rattus norvegicus [5] = assay: Concentration was measured in liver tissue of unfasted Fischer 344 rats administered intravenously after 2 minute (radiolabeled with [125I]-; format: ADME, organism-based; conditions: in vivo, iv, 2 min; summary of the method: as §1
Rattus norvegicus [6] = assay: Concentration was measured in liver tissue of unfasted Fischer 344 rats administered intravenously after 5 minute (radiolabeled with [125I]-; format: ADME, organism-based; conditions: in vivo, iv, 5 min; summary of the method: as §1
Rattus norvegicus [7] = assay: Concentration was measured in lungs tissue of unfasted Fischer 344 rats administered intravenously after 10 minute (radiolabeled with [125I]-; format: ADME, organism-based, Lung; conditions: in vivo, iv, 10 min; summary of the method: as §1
Rattus norvegicus [8] = assay: Concentration was measured in lungs tissue of unfasted Fischer 344 rats administered intravenously after 2 minute (radiolabeled with [125I]-; format: ADME, organism-based, Lung; conditions: in vivo, iv, 2 min; summary of the method: as §1
Rattus norvegicus [9] = assay: Concentration was measured in heart tissue of unfasted Fischer 344 rats administered intravenously after 2 minute (radiolabeled with [125I]-; format: ADME, organism-based; conditions: in vivo, iv, 2 min; summary of the method: as §1
Rattus norvegicus [10] = assay: Concentration was measured in heart tissue of unfasted Fischer 344 rats administered intravenously after 5 minute (radiolabeled with [125I]-; format: ADME, organism-based; conditions: in vivo, iv, 5 min; summary of the method: as §1
Rattus norvegicus [11] = assay: Concentration was measured in heart tissue of unfasted Fischer 344 rats administered intravenously after 60 minute (radiolabeled with [125I]-; format: ADME, organism-based; conditions: in vivo, iv, 1 h; summary of the method: as §1
Rattus norvegicus [12] = assay: Concentration was measured in heart tissue of unfasted Fischer 344 rats administered intravenously after 10 min (radiolabeled with [125I]-; format: ADME, organism-based; conditions: in vivo, iv; summary of the method: as §1
Rattus norvegicus [13] = assay: Concentration was measured in kidney tissue of unfasted Fischer 344 rats administered intravenously after 10 minute (radiolabeled with [125I]-; format: ADME, organism-based; conditions: in vivo, iv, 10 min; summary of the method: as §1
Rattus norvegicus [14] = assay: Concentration was measured in kidney tissue of unfasted Fischer 344 rats administered intravenously after 5 minute (radiolabeled with [125I]-; format: ADME, organism-based; conditions: in vivo, iv, 5 min; summary of the method: as §1
Rattus norvegicus [15] = assay: Concentration was measured in lungs tissue of unfasted Fischer 344 rats administered intravenously after 5 minute (radiolabeled with [125I]-; format: ADME, organism-based, Lung; conditions: in vivo, iv, 5 min; summary of the method: as §1
Rattus norvegicus [16] = assay: Concentration was measured in blood tissue of unfasted Fischer 344 rats administered intravenously after 10 minute (radiolabeled with [125I]-; format: ADME, organism-based; conditions: in vivo, iv, 10 min; summary of the method: as §1
Rattus norvegicus [17] = assay: Concentration was measured in blood tissue of unfasted Fischer 344 rats administered intravenously after 60 minute (radiolabeled with [125I]-; format: ADME, organism-based; conditions: in vivo, iv, 1 h; summary of the method: as §1
Rattus norvegicus [18] = assay: Concentration was measured in blood tissue of unfasted Fischer 344 rats administered intravenously after 2 minute (radiolabeled with [125I]-; format: ADME, organism-based; conditions: in vivo, iv, 2 min; summary of the method: as §1
Rattus norvegicus [19] = assay: Concentration was measured in blood tissue of unfasted Fischer 344 rats administered intravenously after 5 minute (radiolabeled with [125I]-; format: ADME, organism-based; conditions: in vivo, iv, 5 min; summary of the method: as §1
Rattus norvegicus [20] = assay: Concentration was measured in thyroid tissue of unfasted Fischer 344 rats administered intravenously after 10 minute (radiolabeled with [125I]-; format: ADME, organism-based, Thyroid gland; conditions: in vivo, iv, 10 min
Summary of the method: (§2)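 Female Fischer 344 rats, five per time point, each given 11 μCi of the ¹²⁵I-labeled fatty acid (~269 mCi/mmol) via a lateral tail vein in 0.5 mL of 6% BSA (10% ethanol) under ether anesthesia. Blood was drawn by cardiac puncture; organs were rinsed, weighed and gamma-counted against injectate standards. Output is % injected dose/g and mean heart/blood ratio.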

Rattus norvegicus [21] = assay: Concentration was measured in thyroid tissue of unfasted Fischer 344 rats administered intravenously after 2 minute (radiolabeled with [125I]-; format: ADME, organism-based, Thyroid gland; conditions: in vivo, iv, 2 min
Summary of the method: (§3)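 Female Fischer 344 rats, 10–12 weeks old (170–200 g), with food and water ad libitum, five per time point. The radioiodinated fatty acid was dissolved in ethanol, added to 6% BSA at ~40 °C (final 10% ethanol), filtered, and injected into a lateral tail vein (0.5 mL) under ether anesthesia. Blood was taken by cardiac puncture; organs were rinsed, blotted, weighed and gamma-counted against injectate standards. Output is % injected dose/g.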

Rattus norvegicus [22] = assay: Concentration was measured in thyroid tissue of unfasted Fischer 344 rats administered intravenously after 5 minute (radiolabeled with [125I]-; format: ADME, organism-based, Thyroid gland; conditions: in vivo, iv, 5 min; summary of the method: as §3
Rattus norvegicus [23] = assay: Concentration was measured in thyroid tissue of unfasted Fischer 344 rats administered intravenously after 60 minute (radiolabeled with [125I]-; format: ADME, organism-based, Thyroid gland; conditions: in vivo, iv, 1 h; summary of the method: as §3
Rattus norvegicus [24] = assay: Concentration was measured in lungs tissue of unfasted Fischer 344 rats administered intravenously after 60 minute (radiolabeled with [125I]-; format: ADME, organism-based, Lung; conditions: in vivo, iv, 1 h; summary of the method: as §1
Rattus norvegicus [25] = assay: Concentration was measured in mean heart/blood tissue of unfasted Fischer 344 rats administered intravenously after 10 minute (radiolabeled with [125I]-; format: ADME, organism-based; conditions: iv, 10 min; summary of the method: as §2
Rattus norvegicus [26] = assay: Concentration was measured in mean heart/blood tissue of unfasted Fischer 344 rats administered intravenously after 2 minute (radiolabeled with [125I]-; format: ADME, organism-based; conditions: in vivo, iv, 2 min
Rattus norvegicus [27] = species on record: Rattus norvegicus; assay: Specific activity was determined with radioiodinated iodine-125; format: functional
Rattus norvegicus [28] = assay: Concentration was measured in mean heart/blood tissue of fasted Fischer 344 rats administered intravenously after 5 minute (radiolabeled with [125I]-; conditions: in vivo, iv, 5 min
Rattus norvegicus [29] = assay: Concentration was measured in mean heart/blood tissue of fasted Fischer 344 rats administered intravenously after 60 minute (radiolabeled with [125I]-; conditions: in vivo, iv, 1 h

`CC(CCCCCCCCCCCCCCI)CC(=O)O` (centres undefined) was tested. Which Distribution (Rattus norvegicus [1]) did it give?
The Distribution was 0.59%.

And the Distribution (Rattus norvegicus [2])?
The Distribution was 1.35%.

What about the Distribution (Rattus norvegicus [3]) of the same compound?
Its Distribution is 2.54%.

What about the Distribution (Rattus norvegicus [4]) of the same compound?
The Distribution was 0.95%.

What about the Distribution (Rattus norvegicus [5]) of the same compound?
The Distribution was 3.93%.

And the Distribution (Rattus norvegicus [6])?
The Distribution was 2.5%.

And the Distribution (Rattus norvegicus [7])?
The Distribution was 1.16%.

What about the Distribution (Rattus norvegicus [8]) of the same compound?
Its Distribution is 1.75%.

What about the Distribution (Rattus norvegicus [9]) of the same compound?
The Distribution was 2.68%.

And the Distribution (Rattus norvegicus [10])?
Its Distribution is 1.93%.

What about the Distribution (Rattus norvegicus [11]) of the same compound?
Its Distribution is 0.95%.

And the Distribution (Rattus norvegicus [12])?
The Distribution was 1.77%.

What about the Distribution (Rattus norvegicus [13]) of the same compound?
The Distribution was 0.96%.

What about the Distribution (Rattus norvegicus [14]) of the same compound?
The Distribution was 1.06%.

What about the Distribution (Rattus norvegicus [15]) of the same compound?
The Distribution was 1.03%.

What about the Distribution (Rattus norvegicus [16]) of the same compound?
The Distribution was 1.31%.

What about the Distribution (Rattus norvegicus [17]) of the same compound?
Its Distribution is 0.72%.

And the Distribution (Rattus norvegicus [18])?
Its Distribution is 2.47%.

What about the Distribution (Rattus norvegicus [19]) of the same compound?
Its Distribution is 1.43%.

And the Distribution (Rattus norvegicus [20])?
The Distribution was 43.3%.

What about the Distribution (Rattus norvegicus [21]) of the same compound?
Its Distribution is 22.5%.

What about the Distribution (Rattus norvegicus [22]) of the same compound?
Its Distribution is 30.2%.

And the Distribution (Rattus norvegicus [23])?
Its Distribution is 217%.

What about the Distribution (Rattus norvegicus [24]) of the same compound?
The Distribution was 0.68%.

And the Distribution (Rattus norvegicus [25])?
Its Distribution is 1.35%.

What about the Distribution (Rattus norvegicus [26]) of the same compound?
The Distribution was 1.09%.

What about the Specific activity (Rattus norvegicus [27]) of the same compound?
Its Specific activity is 0.269 Ci mM-1.

And the Distribution (Rattus norvegicus [28])?
The Distribution was 1.35%.

What about the Distribution (Rattus norvegicus [29]) of the same compound?
Its Distribution is 1.32%.
